Data on 18 molecules can be found in ChEMBL document CHEMBL1129668 (J Med Chem, 1996).

Assay [1] deals with Sodium-dependent dopamine transporter (Rattus norvegicus, UniProt P23977). The assay can be described thus: In vitro binding affinity towards dopamine transporter in rat striatal membranes by […] displacement. The format is cell membranes, Striatum, Membrane. An outline of the steps: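 Crude membranes of rat corpus striatum in Tris-citrate buffer (pH 7.4) with Na+ and Mg2+ (4 mM). Six concentrations, duplicate; computer-fit IC50 converted to Ki via Cheng–Prusoff relation using radioligand K_d.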

Assay [2] has as its target Norepinephrine transporter (Rattus norvegicus, UniProt Q9WTR4). The assay can be described thus: In vitro binding affinity towards Norepinephrine transporter rat cerebral cortical homogenates by [3H]nisoxetine displacement. An outline of the steps:
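Crude membrane fraction of rat frontoparietal cerebral cortex in 50 mM Tris-HCl (pH 7.4) with Na+, K+ (5 mM). Typically six concentrations in duplicate; curves computer-fit for IC50, converted to Ki = IC50/(1 + [L]/K_d).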

The target in assay [3] is Sodium-dependent serotonin transporter (Rattus norvegicus, UniProt P31652). The assay can be described thus: In vitro binding affinity towards serotonin transporter in rat cerebral cortical homogenates by [3H]paroxetine displacement.
In assay [4] the target is Monoamine transporters; Norepininephrine & dopamine (Rattus norvegicus) (UniProt P23977+Q9WTR4). The assay can be described thus: Selectivity for Dopamine and Norepinephrine transporters. The format is protein assay.
The target in assay [5] is Monoamine transporters; serotonin & dopamine (Rattus norvegicus) (UniProt P31652+P23977). The assay can be described thus: Selectivity for Dopamine and Serotonin transporters. Type of assay: protein assay.
Monoamine transporters; serotonin & dopamine (Rattus norvegicus), sequence (P23977 whole entry, looked up): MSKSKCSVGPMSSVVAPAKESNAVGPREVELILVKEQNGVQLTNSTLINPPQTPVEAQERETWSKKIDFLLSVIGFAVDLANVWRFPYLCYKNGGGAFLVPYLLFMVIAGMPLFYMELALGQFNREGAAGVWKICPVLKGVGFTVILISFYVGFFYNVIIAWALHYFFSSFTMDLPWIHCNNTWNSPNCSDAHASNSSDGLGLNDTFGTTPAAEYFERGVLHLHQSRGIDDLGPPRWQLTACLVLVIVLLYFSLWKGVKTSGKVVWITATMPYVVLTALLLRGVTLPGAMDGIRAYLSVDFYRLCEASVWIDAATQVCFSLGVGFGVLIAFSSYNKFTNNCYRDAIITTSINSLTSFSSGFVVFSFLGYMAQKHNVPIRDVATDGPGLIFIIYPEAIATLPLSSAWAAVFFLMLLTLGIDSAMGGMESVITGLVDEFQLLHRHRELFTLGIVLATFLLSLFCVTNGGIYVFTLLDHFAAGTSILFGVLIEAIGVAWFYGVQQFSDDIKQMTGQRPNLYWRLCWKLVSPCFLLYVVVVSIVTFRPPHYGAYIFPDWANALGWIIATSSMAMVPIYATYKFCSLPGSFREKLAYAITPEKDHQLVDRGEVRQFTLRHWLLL
Monoamine transporters; serotonin & dopamine (Rattus norvegicus), sequence (P31652 whole entry, looked up): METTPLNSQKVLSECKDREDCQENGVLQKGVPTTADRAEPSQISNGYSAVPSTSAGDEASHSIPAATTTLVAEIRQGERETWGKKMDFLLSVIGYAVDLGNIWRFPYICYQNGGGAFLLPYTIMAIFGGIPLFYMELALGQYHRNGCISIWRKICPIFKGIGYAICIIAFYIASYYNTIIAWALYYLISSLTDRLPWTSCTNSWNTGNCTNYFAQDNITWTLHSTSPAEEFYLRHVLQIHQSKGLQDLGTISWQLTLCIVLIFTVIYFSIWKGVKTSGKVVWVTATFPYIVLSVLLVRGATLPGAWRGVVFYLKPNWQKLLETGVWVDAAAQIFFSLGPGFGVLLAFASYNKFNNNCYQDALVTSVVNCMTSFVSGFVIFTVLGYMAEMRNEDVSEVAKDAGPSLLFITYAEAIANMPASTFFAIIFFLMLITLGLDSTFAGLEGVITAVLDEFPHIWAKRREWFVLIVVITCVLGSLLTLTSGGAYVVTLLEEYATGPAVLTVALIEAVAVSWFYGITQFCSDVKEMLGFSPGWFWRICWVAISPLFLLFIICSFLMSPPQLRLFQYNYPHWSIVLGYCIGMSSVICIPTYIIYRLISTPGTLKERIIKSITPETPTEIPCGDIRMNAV

Sodium-dependent dopamine transporter, sequence (P23977 whole entry): as the sequence (P23977 whole entry, looked up) above
Sodium-dependent serotonin transporter, sequence (P31652 whole entry): as the sequence (P31652 whole entry, looked up) above
Norepinephrine transporter, sequence (Q9WTR4 whole entry): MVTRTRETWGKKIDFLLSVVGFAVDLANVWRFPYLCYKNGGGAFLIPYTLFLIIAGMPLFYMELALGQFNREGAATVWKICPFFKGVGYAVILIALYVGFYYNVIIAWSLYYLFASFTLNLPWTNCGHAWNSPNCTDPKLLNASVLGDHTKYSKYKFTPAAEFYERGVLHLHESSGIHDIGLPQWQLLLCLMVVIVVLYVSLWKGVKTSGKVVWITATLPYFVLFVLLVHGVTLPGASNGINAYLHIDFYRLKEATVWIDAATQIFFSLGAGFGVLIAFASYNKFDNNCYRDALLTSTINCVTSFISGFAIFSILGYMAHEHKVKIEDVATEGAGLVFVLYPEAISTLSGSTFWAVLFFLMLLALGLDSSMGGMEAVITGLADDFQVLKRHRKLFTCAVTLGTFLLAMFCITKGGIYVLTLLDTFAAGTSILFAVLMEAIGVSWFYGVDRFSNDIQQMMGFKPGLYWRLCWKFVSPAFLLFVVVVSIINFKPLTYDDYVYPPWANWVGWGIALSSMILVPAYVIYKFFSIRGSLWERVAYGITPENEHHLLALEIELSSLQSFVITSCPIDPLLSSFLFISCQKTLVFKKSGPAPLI

On to `COC(=O)C1C(c2ccc(I)cc2)CC2CCC1N2CC1CC1` (stereo unspecified), for which the values for the inhibition constant (Ki) in assay [1], in assay [2] and in assay [3] were 4.3 nM, 198 nM and 1.3 nM, respectively. The Selectivity is 45.6 in assay [4] and 0.302 in assay [5].

On to `COC(=O)C1C(c2ccc(I)cc2)CC2CCC1N2CCCO` (stereo unspecified), for which the Ki (commonly the dissociation constant of the complex between target and ligand, obtained from inhibition or displacement) in assay [1] is 5.39 nM; in assay [2] it was 217 nM; in assay [3], 2.5 nM. Moreover, the figures for the Selectivity in assay [4] and in assay [5] were 40.3 and 0.463, respectively.

In the case of `COC(=O)C1C(c2ccc(I)cc2)CC2CCC1N2CCF` (stereo unspecified), the Ki was found to be 4 nM in assay [1], 93 nM in assay [2] and 0.14 nM in assay [3]. Besides, the Selectivity turned out to be 23.2 in assay [4] and 0.035 in assay [5].

For `COC(=O)C1C(c2ccc(I)cc2)CC2CCC1N2CC(F)F` (stereo unspecified), the results for the Ki in assay [1], in assay [2] and in assay [3] were 15.1 nM, > 5000 nM and 9.6 nM, respectively. Besides, the Selectivity was > 330 in assay [4] and 0.636 in assay [5].

Take `COC(=O)[C@H]1[C@@H](c2ccc(F)cc2)C[C@H]2CC[C@H]1N2C`: the inhibition constant (Ki) in assay [2] amounted to 635 nM; in assay [3] it was 181 nM.

For the molecule `COC(=O)CN1C2CCC1C(C(=O)OC)C(c1ccc(I)cc1)C2` (stereo unspecified), the Ki worked out at 11.9 nM in assay [1], 29.1 nM in assay [2] and 0.81 nM in assay [3]. Besides, the Selectivity in assay [4] was found to be 2.5; in assay [5], 0.068.

On to `COC(=O)[C@@H]1C2CCC(C[C@@H]1c1ccc(I)cc1)N2CC(=O)N(C)C` (stereo partly specified), for which the Ki in assay [1] stood at 12.2 nM; in assay [2] it was 522 nM; in assay [3], 6.4 nM. The Selectivity in assay [4] stood at 42.8; in assay [5], 0.524.

Turning to `COC(=O)C1C(c2ccc(I)cc2)CC2CCC1N2CCCOS(C)(=O)=O` (stereo unspecified), the results for the Ki in assay [1], in assay [2] and in assay [3] were 36.3 nM, 5000 nM and 17.3 nM, respectively. For the same molecule, the values for the Selectivity in assay [4] and in assay [5] were 138 and 0.477, respectively.

As to `CC(C)OC(=O)C1C(c2ccc(I)cc2)CC2CCC1N2CCF` (stereo unspecified), the figures for the inhibitory constant (Ki) in assay [1], in assay [2] and in assay [3] were 4.4 nM, > 10000 nM and 21.7 nM, respectively. For the same molecule, the Selectivity in assay [4] was > 2300; in assay [5] it was 4.9.

With `COC(=O)[C@@H]1C2CCC(C[C@@H]1c1ccc(I)cc1)N2CCCN1C(=O)c2ccccc2C1=O` (stereo partly specified), the Ki in assay [1] is 9.1 nM; in assay [2], 73.7 nM; in assay [3], 0.59 nM. The Selectivity was determined as 8.1 in assay [4] and 0.065 in assay [5].

`COC(=O)C1C(c2ccc(I)cc2)CC2CCC1N2C` (stereo unspecified): the figures for the inhibition constant (Ki) in assay [1] and in assay [2] were 1.4 nM and 2.8 nM, respectively. Further, the Selectivity was found to be 2 in assay [4] and 0.32 in assay [5].

Turning to `CC(C)OC(=O)C1C(c2ccc(I)cc2)CC2CCC1N2CCCF` (stereo unspecified), the Ki in assay [1] came out at 1.2 nM; in assay [2] it was 10000 nM; in assay [3] it was 48.7 nM. The Selectivity in assay [4] came out at 8300; in assay [5], 40.6.

Turning to `COC(=O)C1C(c2ccc(I)cc2)CC2CCC1N2CCCBr` (stereo unspecified), the Ki in assay [1] was 2.56 nM; in assay [2], 164 nM; in assay [3] it was 0.35 nM. Further, the figures for the Selectivity in assay [4] and in assay [5] were 64.1 and 0.137, respectively.

Consider `COC(=O)C1C(c2ccc(I)cc2)CC2CCC1N2CCCF` (stereo unspecified), for which the Ki in assay [1] worked out at 3.5 nM; in assay [2] it was 63 nM; in assay [3], 0.11 nM. Further, the Selectivity in assay [4] was 18; in assay [5] it was 0.032.

For the molecule `COC(=O)C1C(c2ccc(I)cc2)CC2CCC1N2CCCCl` (stereo unspecified), the Ki in assay [1] was 3.1 nM; in assay [2], 96 nM; in assay [3], 0.32 nM. For the same molecule, the Selectivity was 31 in assay [4] and 0.1 in assay [5].

Take `COC(=O)C1C(c2ccc(I)cc2)CC2CCC1N2C(=O)C(C)C` (stereo unspecified): the Ki in assay [1] is 2100 nM; in assay [2], > 10000 nM; in assay [3], 102 nM. Further, the Selectivity in assay [4] is > 4.8; in assay [5], 0.049.

Consider `COC(=O)C1C(c2ccc(I)cc2)CC2CCC1N2CCCI` (stereo unspecified), for which the figures for the Ki in assay [1], in assay [2] and in assay [3] were 38.9 nM, 5000 nM and 8.84 nM, respectively. The Selectivity in assay [4] was 129; in assay [5], 0.227.

As for `COC(=O)C1C(c2ccc(I)cc2)CC2CCC1N2CC(OC)OC` (stereo unspecified), the inhibitory constant (Ki) in assay [1] worked out at 6.8 nM; in assay [2] it was 110 nM; in assay [3], 1.69 nM. Moreover, the Selectivity in assay [4] turned out to be 16.2; in assay [5] it was 0.249.
